Active and inactive are the calls of the source. No cut-off for these calls is given here.

For data set [1], the system named is 3T3-L1. Briefly: Activation of AMPK pathway in mouse 3T3-L1 cells assessed as increase in […] mRNA expression at 1 uM after 24 hrs by RT-qPCR analysis. It is filed as cell-based. The following applies: filed as activator. In general terms: In qPCR the cycle at which signal appears reflects the starting amount.
Data set [2] concerns 3T3-L1. Kind of data set: Activation of AMPK pathway in mouse 3T3-L1 cells assessed as increase in CPT-1beta mRNA expression at 1 uM after 24 hrs by RT-qPCR analysis. It is filed as cell-based. The following applies: filed as activator.
A short description of data set [3]: Clearance in Sprague-Dawley rat at 2 mg/kg, iv up to 24 hrs by LC-MS/MS analysis. Conditions: in vivo.
Data set [4] concerns Mus musculus. Kind of data set: Antiobesity activity in high fat diet-induced obese C57BL/6J mouse model assessed as decrease in liver weight at 20 mg/kg, ip administered for every other days for 6 weeks. The format is functional, organism-based.
For data set [5], the system named is 3T3-L1. Kind of data set: Lipid lowering activity in mouse 3T3-L1 cells assessed as reduction in adipogenic cocktail-induced triglyceride levels at 1 uM incubated for 6 days by Oil-red O staining based assay. The format is functional, cell-based. Conditions: time 6.0 day. An outline of the steps:
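Differentiating 3T3-L1 cells were treated at 1 µM for 6 days, then washed with PBS and fixed in 4% formaldehyde for 1 h. Cells were stained with 0.3% Oil Red O for 30 min at room temperature in the dark and imaged at ×200.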

Data set [6] has as its system 3T3-L1. Kind of data set: Activation of AMPK pathway in adipogenic cocktail-induced mouse 3T3-L1 cells with SiRNA-induced AMPKalpha knock down assessed as decrease in PPARgamma protein expression at 1 uM after 24 hrs by Western blot analysis. The format is cell-based. An outline of the steps: (§1)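 3T3-L1 cells at 80% density transfected with 50 nM AMPKα siRNA or negative control for 24 h. Once confluent, differentiated with adipogenic cocktail with or without compound. Protein by Western blot normalized to actin. TG measured by GPO-POD kit, normalized to BCA protein, expressed as % of control.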
For orientation: In western blotting, separated proteins are transferred to a membrane and probed.

The test system of data set [7] is Mus musculus. Briefly: Antiobesity activity in high fat diet-induced obese C57BL/6J mouse model assessed as decrease in body weight at 20 mg/kg, ip administered for every other days for 6 weeks. The format is functional, organism-based. An outline of the steps: (§2)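 Male C57BL/6J mice (7–8 weeks) fed HFC diet (60% fat, 1% cholesterol) for up to 14 weeks. From week 9, given 20 mg/kg i.p. every other day for 6 weeks in saline with 10% ethanol and 10% castor oil, or vehicle. Body weight and food intake recorded daily. At end, mice fasted 6 h, anesthetized, and blood collected into EDTA. Plasma chemistry run on an auto-analyzer; insulin by ultra-sensitive ELISA.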

For data set [8], the system named is 3T3-L1. Briefly: Lipid lowering activity in mouse 3T3-L1 cells assessed as adipogenic cocktail-induced triglyceride levels at 1 uM after 6 to 9 days by GPO-POD assay relative to control. It is filed as functional. Conditions: time 6-9 day. An outline of the steps:
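3T3-L1 cells were differentiated (cocktail on days 0–3, insulin thereafter) with 1 µM compound present during defined windows (days 0–3, 3–6, 6–9, or 0–3/0–6/0–9). TG was measured at day 9 by GPO-POD after Triton X-100 lysis and sonication. TG was normalized to BCA protein and expressed as % of differentiated control.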

Data set [9] in a line: AUC(0 to t) in Sprague-Dawley rat at 2 mg/kg, iv up to 24 hrs by LC-MS/MS analysis. The format is ADME, organism-based. Details: route intravenous, dose 2 mg/kg, time <=24. Conditions: in vivo. In short, it runs like this: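 Male Sprague-Dawley rats (180-220 g, n = 3) received a single intravenous dose of 2 mg/kg in ethanol/saline (5:95). Blood was sampled at 0, 30 min, 1, 2, 4, 8, 12 and 24 h after dosing and centrifuged to plasma. Plasma drug levels were measured by LC-MS/MS, and pharmacokinetic parameters were calculated from the concentration-time data.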

A further data set relates to C2C12. Briefly: Activation of AMPK pathway in mouse C2C12 cells assessed as increase in glucose uptake at 1 uM after 6 hrs in presence of LY-294002 by 2-NBDG/Hoechst 33342 staining based Confocal microscopic method. It is filed as cell-based. Conditions: filed as activator. In short, it runs like this: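 C2C12 myoblasts kept in DMEM with 10% FBS and 1% penicillin/streptomycin at 37 °C under 5% CO2.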

Data set [10] has as its system 3T3-L1. Briefly: Activation of AMPK pathway in adipogenic cocktail-induced mouse 3T3-L1 cells with SiRNA-induced AMPKalpha knock down assessed as decrease in TG level at 1 uM after 6 days by GPO-POD assay. It is filed as cell-based. The following applies: time 6.0 day. An outline of the steps: as §1
The subject of data set [11] is Mus musculus. Kind of data set: Antiobesity activity in high fat diet-induced obese C57BL/6J mouse model assessed as LDL cholesterol level at 20 mg/kg, ip administered for every other days for 6 weeks by auto-analyzer method (reference value: 0.9 +/- 0.4 mM). The format is functional. In short, it runs like this:
as §2

The subject of data set [12] is Mus musculus. Briefly: Anti-hyperglycemic activity in high fat diet-induced obese C57BL/6J mouse model assessed as decrease in blood glucose level at 20 mg/kg, ip after 6 hrs. It is filed as functional, organism-based. An outline of the steps:
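C57BL/6J mice fed HFC diet (60% fat, 1% cholesterol). Single i.p. injection of saline or compound at 20 mg/kg. Blood glucose measured with a glucose monitor at 0, 0.5, 1, 2, 4, 8, 12 and 24 h.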

As a reminder, the clearance is the volume of plasma or blood freed of the substance per unit of time. High values mean a high capacity for elimination, low ones a low capacity for elimination. For the molecule `CN(C)CCCNc1nc(-c2[nH]c3ccccc3c2C=O)nc2ccccc12`, the outcome with 3T3-L1 [1] and with 3T3-L1 [2] was Active. Besides, the clearance in data set [3] is 7.5 L/h/kg.

A word on the AUC(0-t): it is the area under the concentration-time curve up to a stated or last time point. A higher AUC(0-t) goes with more exposure. `COc1ccc2[nH]c(-c3nc(NCCCCN4CCCC4)c4ccccc4n3)c(C=O)c2c1`: the result in the data set with Mus musculus [4], in the data set on 3T3-L1 [5], in the data set on Mus musculus [7], in the data set on C2C12 and in the data set with Mus musculus [12] was Active. For the same molecule, the result in the data set with 3T3-L1 [6] and in the data set with 3T3-L1 [10] was inactive. Besides, the values for the Activity in the data set with 3T3-L1 [8] and with Mus musculus [11] were 35.3% and 0.81 mM, respectively. For the same molecule, the AUC(0-t) at 24 h in [9] came out at 0.308 µg·h/mL.

Source of the values: ChEMBL document CHEMBL4732044, “Discovery of a promising agent IQZ23 for the treatment of obesity and related metabolic disorders” (Eur J Med Chem, 2020).
